# Measurements pooled from the literature.
# FLT3 D835V/ITD: Receptor-type tyrosine-protein kinase FLT3 (FLT3, Homo sapiens, UniProt P36888, D835V/ITD)
# FLT3 D835H: Receptor-type tyrosine-protein kinase FLT3 (FLT3, Homo sapiens, UniProt P36888, D835H)
# FLT3 autoinhibited: Receptor-type tyrosine-protein kinase FLT3, autoinhibited (FLT3, Homo sapiens, UniProt P36888)
# FLT3 D835V: Receptor-type tyrosine-protein kinase FLT3 (FLT3, Homo sapiens, UniProt P36888, D835V)
# FLT3 R834Q: Receptor-type tyrosine-protein kinase FLT3 (FLT3, Homo sapiens, UniProt P36888, R834Q)
# FLT3 D835Y: Receptor-type tyrosine-protein kinase FLT3 (FLT3, Homo sapiens, UniProt P36888, D835Y)
# FLT3: Receptor-type tyrosine-protein kinase FLT3 (FLT3, Homo sapiens, UniProt P36888)
SMILES,target,observed,method,concentration,remaining binding
CCS(=O)(=O)c1cc2cc(C[C@@](O)(CC(C)(C)c3ccc(F)cc3C(N)=O)C(F)(F)F)[nH]c2cn1,FLT3 D835V/ITD,cell-free assay,competition with immobilised ligand,1 µM,73%
CN(C)c1ncc(F)c(-c2cnn3ncccc23)n1,FLT3 D835H,binding,,1 µM,86%
CCc1ccccc1C(=O)Nc1n[nH]c2c(C)c(F)c(C3C(C#N)=C(C)N(C)C(C)=C3C#N)cc12,FLT3 autoinhibited,cell-free assay,competition with immobilised ligand,1 µM,88%
Cc1cnc(Nc2ccc(C(=O)N3CCC(N4CCCC4)CC3)cc2)nc1-c1cc2ccccc2s1,FLT3 D835H,binding,competition with immobilised ligand,1 µM,1.1%
Cc1cnn2ncc(-c3ccnc(N(C)C)n3)c2c1,FLT3 D835V,binding,,1 µM,66%
NS(=O)(=O)c1cc(NC(=O)Cc2ccccc2)ccc1Oc1cccc(Cl)c1,FLT3 D835V,cell-free assay,competition with immobilised ligand,1 µM,86%
O=C(NCC1CCOCC1)c1n[nH]cc1NC(=O)c1c(F)cccc1F,FLT3 autoinhibited,binding,competition with immobilised ligand,1 µM,78%
O=C(NCCCN1CCOCC1)c1ccc(Nc2ncc(Cl)c(-c3ccc(Cl)s3)n2)cc1,FLT3 D835V/ITD,binding,competition with immobilised ligand,1 µM,1.8%
Cc1c(C(=O)O)cc(-c2ccc(C3CCNCC3)cc2)c2ccc(-c3ccc(C(F)(F)F)cc3)cc12,FLT3 R834Q,binding,competition with immobilised ligand,1 µM,100%
CN(C)c1nccc(-c2cnc3ncccn23)n1,FLT3 D835Y,binding,,1 µM,78%
C[C@H](c1ccnc(Nc2nc3ccc(-c4cc(N(C)C)ncn4)cc3[nH]2)c1)N1CCN(C(=O)CC(F)(F)F)CC1,FLT3,cell-free assay,competition with immobilised ligand,0.1 µM,67%
c1cncc(-c2cccc(Nc3nccc(NC4CCCCC4)n3)c2)c1,FLT3,binding,competition with immobilised ligand,10 µM,0.35%
c1ccc(N2CCN(Cc3nc4ccccc4[nH]3)CC2)nc1,"Receptor-type tyrosine-protein kinase FLT3 (FLT3, Homo sapiens, UniProt P36888, ITD)",binding,competition with immobilised ligand,1 µM,100%
O=C(c1ccc(Nc2ncc(Cl)c(-c3cc4ccccc4s3)n2)cc1)N1CCC(N2CCCC2)CC1,"Receptor-type tyrosine-protein kinase FLT3 (FLT3, Homo sapiens, UniProt P36888, N841I)",binding,competition with immobilised ligand,1 µM,0%
C[C@H](NC(=O)c1cnc2n1[C@](C)(Cc1ccc(C#N)cc1)C(=O)N2c1cc(Cl)c(F)c(Cl)c1)C(=O)NC1(c2ccccn2)CC1,"Receptor-type tyrosine-protein kinase FLT3 (FLT3, Homo sapiens, UniProt P36888, K663Q)",cell-free assay,competition with immobilised ligand,1 µM,100%
C[C@@H](c1ccc(-n2cnc3c(N)ncnc32)cc1)N1CCc2nn(C)c(Cc3ccccc3)c2C1=O,FLT3 D835H,binding,competition with immobilised ligand,0.1 µM,94%
CN(CCCC(F)(F)F)c1nccc(-c2cnn3ncccc23)n1,FLT3 R834Q,binding,,1 µM,100%
COc1cnc(Nc2cccc(S(N)(=O)=O)c2)nc1N1CCN(c2ccccc2)CC1,FLT3 autoinhibited,binding,competition with immobilised ligand,1 µM,91%
O=C(c1ccc(Nc2nccc(-c3cc4ccccc4s3)n2)cc1)N1CCC(N2CCCC2)CC1,FLT3 autoinhibited,binding,competition with immobilised ligand,1 µM,64%
N[C@@H]1CCN(c2nccc(-c3cnn4ncccc34)n2)C1,FLT3,binding,,1 µM,100%
O=C(NCCCN1CCOCC1)c1ccc(Nc2nccc(-c3cc4ccccc4s3)n2)cc1,"Receptor-type tyrosine-protein kinase FLT3 (FLT3, Homo sapiens, UniProt P36888, F691L/ITD)",binding,competition with immobilised ligand,1 µM,37%
C[C@H]1CCN(c2nccc(-c3cnn4ncccc34)n2)C1,FLT3 D835Y,binding,,1 µM,81%
O=C(c1ccc(Nc2ncc(Cl)c(-c3ccc(Cl)s3)n2)cc1)N1CCC(N2CCCC2)CC1,FLT3 D835Y,binding,competition with immobilised ligand,1 µM,1.1%
CN(C)c1ncnc(-c2ccc3nc(Nc4cc(CN5CCN(C(=O)CC(F)(F)F)CC5)ccn4)[nH]c3c2)c1Cl,FLT3 D835Y,cell-free assay,competition with immobilised ligand,1 µM,38%
COc1ncc2cc3ccccc3nc2c1C#N,FLT3,cell-free assay,competition with immobilised ligand,5 µM,91%
